From PubChem
Most compounds without a hit are left out; they make up all but 4.3% or so of the library.
B2AR ag: beta2AR agonists driving receptor internalization, primary screen, cell-based, FAP fluorogen, flow cytometry; Beta-2 adrenergic receptor (Homo sapiens), P07550; 340,000 compounds, 0.43% hits; response, % (concentration not given with the values); Am2.2-beta2AR cells;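 active = response above a set limit, near 3 SD of response in nonfluorescent compounds, cut at about 42% in these data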
MC4R antagonist: MC4R antagonists of cAMP signaling, primary screen, cell-based, TR-FRET, antagonist arm of biased-ligand search | inhibition, % at 6.5 µM | 360,000 compounds, 0.48% hits | MC4R-expressing cells, MTII-stimulated cAMP, LANCE TR-FRET | Melanocortin receptor 4 (Homo sapiens), P32245 | AID 540295, 2011;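 active = inhibition above its plate's cutoff, the mean of tested wells on that plate plus 3 SD, cut at about 29% in these data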;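 also: 0% = Melanotan II alone and 100% = Melanotan II plus saturating MCL0020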
Target sequence (P32245 whole entry, looked up): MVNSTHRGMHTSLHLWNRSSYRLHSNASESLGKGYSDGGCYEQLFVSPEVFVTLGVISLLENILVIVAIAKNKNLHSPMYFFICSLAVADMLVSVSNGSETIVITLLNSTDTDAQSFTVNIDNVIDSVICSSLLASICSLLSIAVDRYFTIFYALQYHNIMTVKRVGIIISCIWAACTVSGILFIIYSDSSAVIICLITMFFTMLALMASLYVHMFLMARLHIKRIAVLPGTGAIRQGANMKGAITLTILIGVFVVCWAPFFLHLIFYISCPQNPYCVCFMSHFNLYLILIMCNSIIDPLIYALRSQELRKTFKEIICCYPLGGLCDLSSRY
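System: U2OS cells stably expressing human melanocortin 4 receptor (MC4R). Reagent: Melanotan II challenge after compound preincubation. Doses: 6.5 µM. Times: 30-min compound, 1-h challenge, 1-h detection, room temperature. Measured by: TR-FRET with Eu-cAMP and labeled anti-cAMP, 671 nm. Replicates: singlicate.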
TAAR1 agonist: human TAAR1 agonists, primary screen, Fluo-8 calcium fluorescence, CHO RD-HGA16 cells; activation, % at 3 µM; Trace amine-associated receptor 1 (Homo sapiens), Q96RJ0; 360,000 compounds, 0.99% hits; vehicle wells 0%, saturating PEA agonist 100%;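 active = activation above the mean activation of all test compounds in the run plus 3 SD, cut at about 38% in these data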
Target sequence (Q96RJ0 whole entry, looked up): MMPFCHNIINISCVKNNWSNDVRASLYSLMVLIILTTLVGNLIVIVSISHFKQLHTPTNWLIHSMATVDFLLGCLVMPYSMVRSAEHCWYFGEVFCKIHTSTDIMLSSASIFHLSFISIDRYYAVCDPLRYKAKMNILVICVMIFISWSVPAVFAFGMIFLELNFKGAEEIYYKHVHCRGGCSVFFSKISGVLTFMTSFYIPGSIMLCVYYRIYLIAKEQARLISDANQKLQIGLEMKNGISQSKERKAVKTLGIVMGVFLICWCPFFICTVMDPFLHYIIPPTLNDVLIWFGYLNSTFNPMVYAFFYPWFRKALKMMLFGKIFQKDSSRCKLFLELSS
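test system = CHO RD-HGA16 cells carrying human TAAR1 plus Gα16 | schedule = 17-24 h seeding, 75 min 37 °C dye, 30 min RT | compound dosing = 3 µM single concentration | control set = DMSO and PEA EC100 | replicates = n 1 | signal = Fluo-8 fluorescence, 5 s baseline then 140 s kinetic read | measure = percent activation vs PEA EC100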
MC4R ag barr: MC4R agonists recruiting beta-arrestin, primary screen, cell-based, luminescence, agonist arm of biased-ligand search; activation, % at 8.9 µM; U2OS MC4R beta-arrestin complementation; percent of melanotan II response, DMSO zero; 360,000 compounds, 0.98% hits; Melanocortin receptor 4 (Homo sapiens), P32245;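 active = activation above a per-plate cutoff, the mean activation of sample wells on that plate plus 3 SD, cut at about 8% in these data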
m5-HT2A agonist: mouse Htr2a agonists via beta-arrestin recruitment, primary screen, cell-based, luminescence. CHO-K1 mHTR2A beta-arrestin complementation; percent of 30 µM serotonin response. activation, % at 7.6 µM. 360,000 compounds, 0.66% hits. AID 624169, 2012;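 active = activation above a run cutoff, the mean activation of all tested compounds plus 3 SD, cut at about 14% in these data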;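 also: 0% = plate median of compound wells and 100% = 30 µM serotonin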
TAAR1 antag: human TAAR1 antagonists, primary screen, Fluo-8 calcium fluorescence, CHO RD-HGA16 cells; antagonist; Trace amine-associated receptor 1 (Homo sapiens), Q96RJ0; inhibition, % at 3 µM; 360,000 compounds, 1.5% hits;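 active = inhibition above a per-plate cutoff, the mean inhibition of test compounds on that plate plus 3 SD, cut at about 49% in these data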;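 also: 0% = DMSO plus EC80 beta-PEA response and 100% = DMSO alone without agonist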
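System: RD-HGA16 CHO cells with stable hTAAR1 and Gα16 | Probe or stimulus: EC80 β-phenethylamine stimulus | Dosing: 3 µM, single point | Times: Dye loading 75 min at 37 °C, then 30 min room temperature | Measured by: Fluo-8 calcium-sensitive fluorescence | Read-out basis: % inhibition of agonist calcium response | Replicates: n of 1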
Numbers without * were called inactive; nt = no result given.

SMILES | B2AR ag | MC4R antagonist | TAAR1 agonist | MC4R ag barr | m5-HT2A agonist | TAAR1 antag
COc1cc(C(=O)Oc2cccc(/C=N/NC(=O)c3cc(C)[nH]n3)c2)cc(OC)c1OC | 29.4 | -1.5 | 9.1 | -0.6 | 3.6 | 56.3*
O=C(NC(=S)NNC(=O)c1ccc(Cl)cc1Cl)c1cccnc1 | 4.6 | -9.0 | 2.0 | 0.1 | 4.4 | -8.9
O=Nc1c(O)n(Cc2c(Cl)cccc2Cl)c2ccccc12 | 7.2 | 0.1 | 0.5 | 8.4* | 0.0 | -9.7
CS(=O)(=O)c1ncc(Cl)c(C(=O)Nc2ccc(OC(F)F)cc2)n1 | -146.9 | 12.2 | nt | -1.9 | -3.5 | nt
COc1cccc(/C=N/NC(=O)c2ccc(OCc3cccc(Br)c3)cc2)c1 | 4.5 | 4.4 | -0.2 | 0.1 | -1.2 | 52.3*
COc1ccc(-c2cccc3c4c([nH]c23)[C@@H]2C[C@H]3[C@@H](C(=O)N2CC4)[C@H](C)ON3C)cc1 | nt | nt | 1.9 | nt | nt | 2.5
CN(C(=O)c1cccc(NC(=O)Cc2cccc(NC(=O)C3CCN(C(=O)C4CCCC4)CC3)c2)c1)C1CCC1 | -14.8 | 12.1 | 3.5 | -1.9 | -4.8 | -22.1
O=Cc1ccc(OCc2nnc(-c3ccccc3Br)o2)cc1 | 20.5 | 7.8 | 7.1 | -1.7 | 6.2 | -1.8
CC(C)CSC1=NSC2=NC(=O)/C(=C\c3ccccc3)C(=N)N12 | 3.0 | 0.2 | 2.9 | -0.9 | 0.0 | -7.7
COc1cccc2cc(-c3nc(-c4cccs4)cs3)c(=O)oc12 | 0.1 | 6.5 | 5.8 | 3.2 | -0.1 | 15.4
O=[N+]([O-])c1ccc(N2CCN(C(=S)NC3CCCCC3)CC2)cc1 | 8.5 | 4.3 | 10.1 | -0.2 | 6.0 | 52.3*
OC[C@@H]1CN(Cc2ccc(-c3ccccc3)cc2)C[C@H](n2cnc3c(NCc4ccco4)ncnc32)O1 | nt | 7.8 | 21.6 | -0.8 | 18.4* | 44.9
CC1C(=O)CC(c2ccccc2)N(C)C1c1ccccc1 (configuration not stated) | 13.1 | 4.9 | -1.3 | 9.1* | 2.2 | 24.6
Cc1ccc(N(C)S(=O)(=O)c2ccc3c(c2)CC(C)N3C(=O)C2CC2)cc1 (configuration not stated) | -1.6 | -1.1 | -0.8 | -0.4 | -0.7 | 49.3*
O=S1(=O)N[C@@H](Cc2ccccc2)COc2cccc(NCCCN3CCOCC3)c21 | nt | nt | 1.1 | nt | nt | 1.7
O=C(Nc1ccccn1)c1ccc2c(c1)S(=O)(=O)c1ccccc1C2=O | -12.3 | 2.3 | 19.8 | -0.6 | 0.5 | 20.0
COc1cccc(-c2nc(NCc3ccco3)c3ccccc3n2)c1O | 14.0 | -13.0 | 17.0 | 18.2* | -2.0 | -12.2
Cc1ccc(C(=O)N/C(=C\c2ccc([N+](=O)[O-])cc2)C(=O)NCCc2ccccc2)cc1 | 11.7 | 0.0 | 43.1* | 0.1 | -4.7 | 14.3
Cc1ccc(-n2c(C)cc(C(=O)COc3c(CO)cc(F)cc3CO)c2C)cc1C | 1.5 | -5.1 | 9.2 | 0.1 | -2.4 | 56.2*
COC(=O)c1cc2c(c3c4cc(OC)ccc4n(S(=O)(=O)c4ccc(OC)cc4)c13)C(=O)N(Cc1ccco1)C2 | nt | nt | 3.4 | nt | nt | -29.5
C=CC[C@H](CC(=O)N[C@H](CO)Cc1ccccc1)C(=O)N[C@H](COC(=O)[C@@H](CC=C)CC(=O)OC(C)(C)C)Cc1c[nH]c2ccccc12 | 3.6 | 10.7 | 6.5 | 8.3* | 1.9 | 48.3
COc1ccc(C(C(=O)NCc2ccccc2)N(Cc2ccco2)C(=O)c2snc(C(N)=O)c2N)cc1 (configuration not stated) | 14.9 | 0.6 | 17.1 | 1.1 | -1.5 | 63.8*
O=C(O)C1CSC(c2ccc(O)c([N+](=O)[O-])c2)N1 (configuration not stated) | -2.8 | 4.6 | -0.3 | -3.2 | -0.3 | 0.6
CC(=O)c1ccc(Oc2ccc(C(C)=O)cc2)cc1 | -9.8 | -4.7 | 5.2 | -0.4 | 1.1 | 9.1
COC(=O)C(=N/Nc1ccccc1C(=O)OC)/C(C)=N/O | 4.8 | -0.8 | -3.0 | 8.8* | 5.8 | -53.8
SMILES | B2AR ag | MC4R antagonist | TAAR1 agonist | MC4R ag barr | m5-HT2A agonist | TAAR1 antag
COc1cc(/C=N/Nc2ccc(C(F)(F)F)cn2)ccc1O | 1.4 | 3.7 | -2.4 | 0.5 | 1.7 | 3.4
CC1(C(=O)Nc2cnc3ccccc3c2)CCN1Cc1cc2ccccc2o1 (configuration not stated) | nt | 3.8 | 1.1 | -1.2 | -2.9 | 49.1*
O=C(NCCCNc1ccc([N+](=O)[O-])cc1)C(F)(F)F | 3.7 | 1.9 | 1.7 | -2.6 | -1.6 | -4.1
COC(=O)c1ccc(OCC2c3cc(OC)c(OC)cc3CCN2C(=O)c2ccco2)cc1 (configuration not stated) | 3.4 | 0.7 | 15.0 | 0.9 | 4.2 | 61.4*
COc1ccc(CCC(=O)Nc2c(-c3ccc(N(C)C)cc3)[nH][nH]c2=O)cc1 | nt | nt | 1.2 | nt | 16.3* | -16.1
Cc1cc(C(=O)Nc2ccc3c(c2)OCO3)no1 | 4.6 | 2.3 | 3.5 | -4.2 | -0.6 | -23.3
COc1cc(/C=N/NC(=O)c2ccncc2)ccc1O | 5.8 | -5.5 | 9.4 | -1.5 | -4.9 | -22.0
CC[n+]1c(/C=C/N(C)c2ccccc2)n(-c2ccccc2)c2ccc(-c3nc4ccccc4s3)cc21 | 22.9 | 10.6 | nt | 16.3* | 20.3* | nt
OC1(c2ccc(Cl)cc2)CCN(Cc2cn[nH]c2-c2ccccc2)CC1 | -6.8 | 4.2 | 13.5 | -0.4 | -5.3 | 2.7
NC(c1csc(Nc2nccc(C(F)(F)F)n2)n1)C1CCCCC1 (configuration not stated) | nt | -4.1 | 44.3* | 5.3 | -3.8 | 29.8
O=C(c1ccc(Cn2c(=S)[nH]c3ccccc3c2=O)cc1)N1CCN(c2ccccn2)CC1 | 4.2 | 13.0 | 9.2 | -0.1 | 2.9 | 57.4*
O=C(CCl)N(CCCNC(=O)C(F)(F)F)c1ccc([N+](=O)[O-])cc1 | 6.7 | 7.7 | 0.6 | 12.9* | 1.1 | -25.6
O=[N+]([O-])c1ccc(-c2nc(Nc3cccc(O)c3)c3ccccc3n2)cc1 | 25.0 | 5.9 | 5.9 | 7.9 | -3.4 | 55.4*
CCN(CC(=O)Nc1ccc(OC)cc1)C(=O)CN1C(=O)NC(C)(c2ccc3ccccc3c2)C1=O (configuration not stated) | 0.7 | 6.6 | 3.5 | -2.4 | -6.5 | -0.2
